ChEMBL document CHEMBL1141647, “Novel ofloxacin derivatives: synthesis, antimycobacterial and toxicological evaluation” (Bioorg Med Chem Lett, 2008)
Values after ≈ are worked out from the molar mass of the structure shown.

Assays:
[1] = test system: Mycolicibacterium smegmatis; assay: Antimycobacterial activity against Mycobacterium smegmatis ATCC 14468 by agar dilution method; assay type: functional
How it was run: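 MC² (M. smegmatis) growth inhibition; MIC99 taken as the lowest concentration giving complete inhibition of bacterial growth, in µM.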

DNA gyrase subunit A = DNA gyrase subunit A (Mycolicibacterium smegmatis, UniProt Q59556); assay: Inhibition of Mycobacterium smegmatis DNA gyrase
DNA gyrase subunit A, sequence (Q59556 whole entry): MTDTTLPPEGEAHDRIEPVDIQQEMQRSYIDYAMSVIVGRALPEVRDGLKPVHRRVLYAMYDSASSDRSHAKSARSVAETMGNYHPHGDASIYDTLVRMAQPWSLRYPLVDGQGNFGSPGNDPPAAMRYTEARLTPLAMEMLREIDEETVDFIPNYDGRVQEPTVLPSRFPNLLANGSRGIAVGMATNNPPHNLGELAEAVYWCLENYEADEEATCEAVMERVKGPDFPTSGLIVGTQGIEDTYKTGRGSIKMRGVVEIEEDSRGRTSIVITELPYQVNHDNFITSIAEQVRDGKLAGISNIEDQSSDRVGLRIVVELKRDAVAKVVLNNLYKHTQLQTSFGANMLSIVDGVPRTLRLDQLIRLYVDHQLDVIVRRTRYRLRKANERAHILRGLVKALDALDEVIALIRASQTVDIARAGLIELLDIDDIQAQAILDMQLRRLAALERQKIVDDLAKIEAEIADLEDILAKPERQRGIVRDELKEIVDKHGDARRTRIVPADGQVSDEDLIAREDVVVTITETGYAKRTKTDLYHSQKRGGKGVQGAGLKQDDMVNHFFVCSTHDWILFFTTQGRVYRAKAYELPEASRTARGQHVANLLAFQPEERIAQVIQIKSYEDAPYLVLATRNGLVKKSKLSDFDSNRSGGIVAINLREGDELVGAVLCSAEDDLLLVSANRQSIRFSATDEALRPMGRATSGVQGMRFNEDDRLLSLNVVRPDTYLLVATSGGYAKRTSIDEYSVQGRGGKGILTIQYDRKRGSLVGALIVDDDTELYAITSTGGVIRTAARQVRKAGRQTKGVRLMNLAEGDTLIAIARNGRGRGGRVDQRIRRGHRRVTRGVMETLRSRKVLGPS
How it was run: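 Inhibition of DNA supercoiling by M. smegmatis (MC²) gyrase, run under standard assay conditions. Varying compound amounts were tested against a fixed amount of enzyme, and IC50 was derived from that series. Relaxed circular DNA served as marker, 5% DMSO as solvent control, and moxifloxacin at 5 µg/mL as positive control.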

[2] = test system: Mycobacterium tuberculosis; assay: Antimycobacterial activity against Mycobacterium tuberculosis H37Rv by agar dilution method; assay type: functional
How it was run: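 MIC99 was taken as the lowest concentration giving complete inhibition of bacterial growth.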

Mus musculus [3] = assay: Phototoxic effect in UV light irradiated mouse assessed as ear thickness at 140 mg/kg, after 96 hrs relative to control; assay type: ADME, organism-based; set-up: dose 140 mg/kg; conditions: in vivo
How it was run: (§1)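 Mice dosed at 140 mg/kg and exposed to UV immediately after dosing. Irradiation ended at 4 h. Ear thickness (mm) was measured at 0 (pre-dose), 4, 24, 48, 72 and 96 h, left and right ears averaged, mean ± SEM. Comparison was against vehicle controls (0.5% aqueous sodium carboxymethylcellulose, 10 mL/kg) and against the 0 h reading.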

Mus musculus [4] = assay: Phototoxic effect in UV light irradiated mouse assessed as ear thickness at 140 mg/kg, after 4 hrs relative to control; assay type: ADME, organism-based; set-up: dose 140 mg/kg; conditions: in vivo; how it was run: as §1
Mus musculus [5] = assay: Phototoxic effect in UV light irradiated mouse assessed as number of mouse bearing erythema at 140 mg/kg, after 96 hrs relative to control; assay type: ADME, organism-based; set-up: dose 140 mg/kg; conditions: in vivo
How it was run: (§2)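 Mice received 140 mg/kg and were UV-irradiated immediately after dosing, irradiation ending at 4 h. Both ears were scored for erythema at 0, 4, 24, 48, 72 and 96 h, counted as the number of mice with erythema. Vehicle control was 0.5% aqueous sodium carboxymethylcellulose at 10 mL/kg.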

Mus musculus [6] = assay: Phototoxic effect in UV light irradiated mouse assessed as number of mouse bearing erythema at 140 mg/kg, after 72 hrs relative to control; assay type: ADME, organism-based; set-up: dose 140 mg/kg; conditions: in vivo; how it was run: as §2
Mus musculus [7] = assay: Phototoxic effect in mouse assessed as ear thickness at 140 mg/kg administered before UV light exposure relative to control; assay type: ADME, organism-based; set-up: dose 140 mg/kg; conditions: in vivo; how it was run: as §1
Mus musculus [8] = assay: Phototoxic effect in UV light irradiated mouse assessed as ear thickness at 140 mg/kg, after 24 hrs relative to control; assay type: ADME, organism-based; set-up: dose 140 mg/kg; conditions: in vivo; how it was run: as §1
Mus musculus [9] = assay: Phototoxic effect in UV light irradiated mouse assessed as number of mouse bearing erythema at 140 mg/kg, after 4 hrs relative to control; assay type: ADME, organism-based; set-up: dose 140 mg/kg; conditions: in vivo; how it was run: as §2
Mus musculus [10] = assay: Phototoxic effect in UV light irradiated mouse assessed as ear thickness at 140 mg/kg, after 72 hrs relative to control; assay type: ADME, organism-based; set-up: dose 140 mg/kg; conditions: in vivo; how it was run: as §1
Mus musculus [11] = assay: Phototoxic effect in mouse assessed as number of mouse bearing erythema at 140 mg/kg administered before UV light exposure relative to control; assay type: ADME, organism-based; set-up: dose 140 mg/kg; conditions: in vivo; how it was run: as §2
Mus musculus [12] = assay: Phototoxic effect in UV light irradiated mouse assessed as number of mouse bearing erythema at 140 mg/kg, after 48 hrs relative to control; assay type: ADME, organism-based; set-up: dose 140 mg/kg; conditions: in vivo; how it was run: as §2
Mus musculus [13] = assay: Phototoxic effect in UV light irradiated mouse assessed as number of mouse bearing erythema at 140 mg/kg, after 24 hrs relative to control; assay type: ADME, organism-based; set-up: dose 140 mg/kg; conditions: in vivo; how it was run: as §2
Mus musculus [14] = assay: Phototoxic effect in UV light irradiated mouse assessed as ear thickness at 140 mg/kg, after 48 hrs relative to control; assay type: ADME, organism-based; set-up: dose 140 mg/kg; conditions: in vivo; how it was run: as §1
Vero = assay: Cytotoxicity against african green monkey Vero cells after 72 hrs by MTT assay; assay type: cell-based; conditions: Chlorocebus sabaeus
How it was run: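 Vero cells exposed for 72 h; tested up to 62.5 µg/mL. Viability was read as cellular conversion of MTT to formazan, and IC50 was reported in µM.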

Compound | MIC99 [1] [µM] | MIC99 [2] [µM] | IC50 (Vero) [µM] | further results
CC1COc2c(N3CCN(C(c4ccccc4)c4ccc(Cl)cc4)CC3)c(F)c([N+](=O)[O-])c3c(=O)c(C(=O)O)cn1c23 (stereo not given) | 0.66 (≈ 0.391 µg/mL) | 2.63 (≈ 1.56 µg/mL) | 105 | IC50 (DNA gyrase subunit A): 16.9 µM; Activity (Mus musculus [3]): 0.31 mm; Activity (Mus musculus [4]): 0.28 mm; Activity (Mus musculus [5]): Non-toxic; Activity (Mus musculus [6]): Non-toxic; Activity (Mus musculus [7]): 0.28 mm; Activity (Mus musculus [8]): 0.28 mm; Activity (Mus musculus [9]): Non-toxic; Activity (Mus musculus [10]): 0.29 mm; Activity (Mus musculus [11]): Non-toxic; Activity (Mus musculus [12]): Non-toxic; Activity (Mus musculus [13]): Non-toxic; Activity (Mus musculus [14]): 0.29 mm
CC1COc2c(N3CCN(C(=O)c4ccco4)CC3)c(F)c([N+](=O)[O-])c3c(=O)c(C(=O)O)cn1c23 (stereo not given) | 3.21 (≈ 1.56 µg/mL) | 0.8 (≈ 0.389 µg/mL) | 64.2 | 
CC1COc2c(N3CCN(C(=O)c4ccco4)CC3)c(F)cc3c(=O)c(C(=O)O)cn1c23 (stereo not given) | 3.53 (≈ 1.56 µg/mL) | 7.09 (≈ 3.13 µg/mL) |  | IC50 (DNA gyrase subunit A): > 113 µM; Activity (Mus musculus [3]): 0.3 mm; Activity (Mus musculus [4]): 0.3 mm; Activity (Mus musculus [5]): Non-toxic; Activity (Mus musculus [6]): Non-toxic; Activity (Mus musculus [7]): 0.29 mm; Activity (Mus musculus [8]): 0.29 mm; Activity (Mus musculus [10]): 0.29 mm; Activity (Mus musculus [11]): Non-toxic; Activity (Mus musculus [12]): Non-toxic; Activity (Mus musculus [13]): Non-toxic; Activity (Mus musculus [14]): 0.29 mm
COc1cc2c(cc1OC)CN(c1c(F)c([N+](=O)[O-])c3c(=O)c(C(=O)O)cn4c3c1OCC4C)CC2 (stereo not given) | 12.5 (≈ 6.25 µg/mL) | 1.56 (≈ 0.779 µg/mL) | 62.5 | 
CC1COc2c(N3CCn4cc(C(=O)O)nc4C3)c(F)c(N)c3c(=O)c(C(=O)O)cn1c23 (stereo not given) | 5.28 (≈ 2.34 µg/mL) | 0.88 (≈ 0.39 µg/mL) | > 141 | 
CC1COc2c(N3CCN(Cc4ccc5c(c4)OCO5)CC3)c(F)cc3c(=O)c(C(=O)O)cn1c23 (stereo not given) | 26 (≈ 12.5 µg/mL) | 6.5 (≈ 3.13 µg/mL) |  | 
CC1COc2c(N3CCC4(CC3)OCCO4)c(F)c([N+](=O)[O-])c3c(=O)c(C(=O)O)cn1c23 (stereo not given) | 3.47 (≈ 1.56 µg/mL) | 0.21 (≈ 0.0944 µg/mL) | 139 | 
CC1COc2c(N3CCC4(CC3)OCCO4)c(F)cc3c(=O)c(C(=O)O)cn1c23 (stereo not given) | 3.86 (≈ 1.56 µg/mL) | 0.47 (≈ 0.19 µg/mL) | 155 | IC50 (DNA gyrase subunit A): 124 µM; Activity (Mus musculus [3]): 0.35 mm; Activity (Mus musculus [4]): 0.37 mm; Activity (Mus musculus [5]): Non-toxic; Activity (Mus musculus [7]): 0.34 mm; Activity (Mus musculus [8]): 0.32 mm; Activity (Mus musculus [9]): Toxic; Activity (Mus musculus [10]): 0.32 mm; Activity (Mus musculus [11]): Non-toxic; Activity (Mus musculus [13]): Toxic; Activity (Mus musculus [14]): 0.31 mm
Cc1onc(-c2c(F)cccc2F)c1C(=O)N1CCN(c2c(F)cc3c(=O)c(C(=O)O)cn4c3c2OCC4C)CC1 (stereo not given) | 44 (≈ 25 µg/mL) | 11 (≈ 6.25 µg/mL) |  | 
CC1COc2c(N3CCN(C(=O)C4COc5ccccc5O4)CC3)c(F)c([N+](=O)[O-])c3c(=O)c(C(=O)O)cn1c23 (stereo not given) | 11.3 (≈ 6.25 µg/mL) | 2.81 (≈ 1.56 µg/mL) | 113 | 
CC1COc2c(N3CCn4cc(C(=O)O)nc4C3)c(F)cc3c(=O)c(C(=O)O)cn1c23 (stereo not given) | 29.2 (≈ 12.5 µg/mL) | 0.91 (≈ 0.39 µg/mL) | > 146 | 
CC1COc2c(N3CCC(n4c(=O)[nH]c5cc(Cl)ccc54)CC3)c(F)cc3c(=O)c(C(=O)O)cn1c23 (stereo not given) | 48.7 (≈ 25 µg/mL) | 1.52 (≈ 0.78 µg/mL) | > 122 | 
CC1COc2c(N3CCN(C(=O)C4COc5ccccc5O4)CC3)c(F)cc3c(=O)c(C(=O)O)cn1c23 (stereo not given) | 49.1 (≈ 25 µg/mL) | 12.3 (≈ 6.25 µg/mL) |  | 
CC1COc2c(N3CCN(C)C(c4ccccc4)C3)c(F)cc3c(=O)c(C(=O)O)cn1c23 (stereo not given) | 114 (≈ 50 µg/mL) | 14.3 (≈ 6.25 µg/mL) |  | 
CC1COc2c(N3CCC(O)(c4ccc(Cl)cc4)CC3)c(F)c([N+](=O)[O-])c3c(=O)c(C(=O)O)cn1c23 (stereo not given) | 6.04 (≈ 3.13 µg/mL) | 1.51 (≈ 0.782 µg/mL) | 60.4 | 
CC1CN(c2c(F)c([N+](=O)[O-])c3c(=O)c(C(=O)O)cn4c3c2OCC4C)CC(C)O1 (stereo not given) | 1.85 (≈ 0.78 µg/mL) | 1.85 (≈ 0.78 µg/mL) | 148 | IC50 (DNA gyrase subunit A): > 119 µM
